Experiment [1] addresses Melanocortin receptor 4 (Mus musculus) (UniProt P56450). As to the kind of experiment: Ratio of IC50 for MDE6-82-3c to IC50 for test compound for displacement of [125I]-NDP-MSH from mouse melanocortin receptor 4 expressed in HEK293 cell mebranes incubated for 1 hr by automatic gamma counting method. In short, it runs like this: (§1)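 Cells washed, lysed 10 min with 0.1 M NaOH/1% Triton X-100, then gamma-counted. Specific binding defined with unlabelled NDP-MSH and normalized to it. Duplicate wells, two experiments. IC50 by non-linear fit. Fold difference taken relative to the Asn-parent macrocycle control.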
(In a radioligand displacement assay an active substance lowers the binding of a labelled ligand.)

In experiment [2] the target is T1, Melanocortin receptor 3 (Mus musculus, UniProt P33033). As to the kind of experiment: Agonist activity at mouse melanocortin receptor 3 expressed in HEK293 cells assessed as stimulation of cAMP accumulation incubated for 2 hrs by cAMP Alpha-screen assay. It is filed as functional, cell-based.
Experiment [3] addresses T2, Melanocortin receptor 4 (Homo sapiens, UniProt P32245). The experiment in a line: Inverse agonist activity at human melanocortin receptor 4 expressed in HEK293 cells assessed as inhibition of basal cAMP accumulation incubated for 2 hrs by cAMP Alpha-screen assay. It is filed as functional, cell-based. The gist of the method:
(§2)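 AlphaScreen cAMP assay in stably transfected HEK293 cells, with 10,000 cells/well in IBMX-containing HBSS/HEPES buffer pH 7.4. Peptide alone, up to 100 μM, 2 h at room temperature in the dark, then 2 h lysis/detection. Inverse agonism taken as percent decrease of cAMP from basal, relative to maximal NDP-MSH signal, at 100 μM. Duplicates, three independent experiments.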
For orientation: Cyclic AMP is a second messenger, typically raised through Gs and lowered through Gi signalling.

Experiment [4] has as its target T1, Melanocortin receptor 3. As to the kind of experiment: Antagonist activity at mouse melanocortin receptor 3 expressed in HEK293 cells assessed as inhibition of NDP-MSH-induced cAMP accumulation incubated for 2 hrs by cAMP Alpha-screen assay based Schild analysis. To be noted: read-out: pA2 (converted). It is filed as functional, cell-based. The gist of the method: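 NDP-MSH (10−6 to 10−12) plus antagonist at 10,000, 5,000, 1,000 and 500 nM, 2 h dark at room temperature. AlphaScreen cAMP read after lysis/bead step 2 h. Schild pA2; duplicates, at least three independent experiments.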

In experiment [5] the target is Melanocortin receptor 4 (Mus musculus, UniProt P56450). The experiment in a line: Agonist activity at mouse melanocortin receptor 4 expressed in HEK293 cells assessed as stimulation of cAMP accumulation incubated for 2 hrs by cAMP Alpha-screen assay. It is filed as functional, cell-based.
Experiment [6] deals with T3, Melanocortin receptor 5 (Mus musculus, UniProt P41149). As to the kind of experiment: Antagonist activity at mouse melanocortin receptor 5 expressed in HEK293 cells assessed as inhibition of NDP-MSH-induced cAMP accumulation incubated for 2 hrs by cAMP Alpha-screen assay based Schild analysis. It is filed as functional, cell-based. To be noted: read-out: pA2 (converted).

Experiment [7] deals with T3, Melanocortin receptor 5. The experiment in a line: Displacement of [125I]-NDP-MSH from mouse melanocortin receptor 5 expressed in HEK293 cell mebranes incubated for 1 hr by automatic gamma counting method. It is filed as cell-based.
Experiment [8] concerns the target Melanocyte-stimulating hormone receptor (Mus musculus) (UniProt Q01727). As to the kind of experiment: Ratio of IC50 for MDE6-82-3c to IC50 for test compound for displacement of [125I]-NDP-MSH from mouse melanocortin receptor 1 expressed in HEK293 cell mebranes incubated for 1 hr by automatic gamma counting method. The gist of the method: as §1
Experiment [9] deals with Melanocortin receptor 5 (Mus musculus) (UniProt P41149). As to the kind of experiment: Inverse agonist activity at mouse melanocortin receptor 5 expressed in HEK293 cells assessed as inhibition of basal cAMP accumulation at 100 uM incubated for 2 hrs by cAMP Alpha-screen assay relative to control. It is filed as functional, cell-based. The gist of the method: as §2
Experiment [10] deals with Melanocyte-stimulating hormone receptor (Mus musculus) (UniProt Q01727). The experiment in a line: Agonist activity at mouse melanocortin receptor 1 expressed in HEK293 cells assessed as stimulation of cAMP accumulation at 100 uM incubated for 2 hrs by cAMP Alpha-screen assay relative to control. It is filed as functional, cell-based.
In experiment [11] the target is T1, Melanocortin receptor 3. As to the kind of experiment: Displacement of [125I]-NDP-MSH from mouse melanocortin receptor 3 expressed in HEK293 cell mebranes incubated for 1 hr by automatic gamma counting method. It is filed as cell-based.
Experiment [12] has as its target T2, Melanocortin receptor 4. The experiment in a line: Ratio of IC50 for MDE6-82-3c to IC50 for test compound for displacement of [125I]-NDP-MSH from human melanocortin receptor 4 expressed in HEK293 cell membranes incubated for 1 hr by automatic gamma counting method. In short, it runs like this:
as §1

SMILES strings stand for the structures. Activity calls are given as the source filed them. No cut-off for these calls is given here. Square brackets hold non-standard residues; d marks the D form. Peptide text beside a SMILES is read from it.

T1 sequence (P33033 whole entry): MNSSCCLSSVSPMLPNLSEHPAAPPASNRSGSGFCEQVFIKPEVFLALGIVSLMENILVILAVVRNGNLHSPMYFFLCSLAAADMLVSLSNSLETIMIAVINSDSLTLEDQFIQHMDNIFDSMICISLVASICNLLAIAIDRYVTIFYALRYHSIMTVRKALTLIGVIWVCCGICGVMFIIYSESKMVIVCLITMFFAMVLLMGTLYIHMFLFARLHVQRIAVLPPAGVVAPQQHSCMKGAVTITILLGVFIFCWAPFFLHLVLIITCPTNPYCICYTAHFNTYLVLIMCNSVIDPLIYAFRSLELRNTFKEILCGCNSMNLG
Sequence of Melanocyte-stimulating hormone receptor (Mus musculus) (Q01727 whole entry, looked up): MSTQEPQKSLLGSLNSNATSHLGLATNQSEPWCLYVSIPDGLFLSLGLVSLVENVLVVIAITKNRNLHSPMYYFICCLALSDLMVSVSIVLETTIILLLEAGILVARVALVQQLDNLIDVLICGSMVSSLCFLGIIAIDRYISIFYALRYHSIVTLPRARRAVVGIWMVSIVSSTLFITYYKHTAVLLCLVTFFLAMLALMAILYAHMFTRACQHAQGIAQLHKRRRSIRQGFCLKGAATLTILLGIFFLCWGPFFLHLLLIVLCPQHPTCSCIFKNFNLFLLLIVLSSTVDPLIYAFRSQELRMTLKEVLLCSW
T2 sequence (P32245 whole entry): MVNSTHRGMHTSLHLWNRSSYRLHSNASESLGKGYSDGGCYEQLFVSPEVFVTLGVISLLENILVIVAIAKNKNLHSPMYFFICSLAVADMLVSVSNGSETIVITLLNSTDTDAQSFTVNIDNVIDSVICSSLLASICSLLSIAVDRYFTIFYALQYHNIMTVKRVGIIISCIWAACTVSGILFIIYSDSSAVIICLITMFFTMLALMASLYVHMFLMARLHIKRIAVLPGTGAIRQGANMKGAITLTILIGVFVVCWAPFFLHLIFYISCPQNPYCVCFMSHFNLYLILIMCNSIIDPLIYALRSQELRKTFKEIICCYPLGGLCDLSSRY
T3 sequence (P41149 whole entry): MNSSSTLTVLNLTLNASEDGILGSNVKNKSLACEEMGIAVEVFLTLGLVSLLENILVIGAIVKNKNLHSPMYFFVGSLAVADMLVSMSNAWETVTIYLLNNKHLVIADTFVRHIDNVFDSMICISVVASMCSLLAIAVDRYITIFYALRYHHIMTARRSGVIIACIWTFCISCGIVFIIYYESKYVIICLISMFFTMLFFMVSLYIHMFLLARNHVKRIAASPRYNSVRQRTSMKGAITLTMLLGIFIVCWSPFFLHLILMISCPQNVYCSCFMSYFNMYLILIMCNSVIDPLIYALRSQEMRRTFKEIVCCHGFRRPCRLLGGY
Sequence of Melanocortin receptor 5 (Mus musculus) (P41149 whole entry): as above
Sequence of Melanocortin receptor 4 (Mus musculus, UniProt P56450) (P56450 whole entry): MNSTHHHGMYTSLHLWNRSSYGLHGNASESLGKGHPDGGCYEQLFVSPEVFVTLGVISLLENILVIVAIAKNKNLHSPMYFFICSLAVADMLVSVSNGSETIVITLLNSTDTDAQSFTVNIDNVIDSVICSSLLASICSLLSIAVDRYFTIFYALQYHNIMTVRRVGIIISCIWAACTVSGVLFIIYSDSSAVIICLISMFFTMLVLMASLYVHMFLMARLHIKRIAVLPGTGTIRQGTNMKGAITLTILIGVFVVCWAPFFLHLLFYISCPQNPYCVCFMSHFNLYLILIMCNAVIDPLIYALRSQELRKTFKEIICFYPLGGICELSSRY
Sequence of Melanocortin receptor 4 (Mus musculus) (P56450 whole entry): as above

On to `C[C@@H]1NC(=O)[C@H](CC(N)=O)NC(=O)[C@H](Cc2ccccc2)NC(=O)[C@H](Cc2ccccc2)NC(=O)[C@H](CS)NC(=O)[C@@H]2CCCN2C(=O)[C@H]2CCCN2C(=O)[C@H](Cc2ccccc2)NC1=O` (cyclo(PCFFNAF[dP])), for which the Ratio IC50 in experiment [1] is 90; in experiment [8] it was 3; at Melanocortin receptor 4 [12], 300. Moreover, the concentration for a half-maximal effect (EC50) at Melanocortin receptor 3 [2] and at Melanocortin receptor 4 [5] was above 100 µM each time. In addition, the result on Melanocortin receptor 4 [3] was inactive. The Kb on Melanocortin receptor 3 [4] and at Melanocortin receptor 5 [6] was above 10 µM each time. Moreover, the half-maximal inhibitory concentration (IC50) on Melanocortin receptor 5 [7] and at Melanocortin receptor 3 [11] was above 100 µM each time. Further, the inhibition (in general, the percentage by which the read-out fell short of the control) in experiment [9] was found to be 32%. Also, the Activity in [10] is 46%.

Source of the values: ChEMBL document CHEMBL4354837 (J Med Chem, 2020).
